Data reported in ChEMBL document CHEMBL4330087, “Synthesis, antimicrobial activity, attenuation of aminoglycoside resistance in MRSA, and ribosomal A-site binding of pyrene-neomycin conjugates” (Eur J Med Chem, 2019).
pIC50: −log10 of the molar value. Activity calls are given as the source filed them. The rule behind the calls is not given here.

Key:
Ribosomal RNA A-site [1] = test: Displacement of F-NEO from Escherichia coli rRNA-A site after 10 to 20 mins by fluorescence assay relative to NEO; format: nucleic-acid assay; parameters: concentration or dose not given beside the values
Summary of the method: (§1)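 100 nM F-NEO:A-site complex in 10 mM HEPES, 50 mM NaCl, 0.04 mM EDTA, pH 7.0, mixed with ligand and incubated 10-20 min at room temperature. Fluorescence read at ex 485/em 525 nm, in duplicate. Percent binding was computed from the intensities of ligand-treated complex, complex without ligand, and complex with neomycin.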

Ribosomal RNA A-site [2] = test: Displacement of F-NEO from human cytosolic rRNA-A site after 10 to 20 mins by fluorescence assay relative to NEO; format: nucleic-acid assay; parameters: concentration or dose not given beside the values; summary of the method: as §1
Ribosomal RNA A-site [3] = test: Displacement of F-NEO from human mitochondrial rRNA-A site after 10 to 20 mins by fluorescence assay relative to NEO; format: nucleic-acid assay; parameters: concentration or dose not given beside the values; summary of the method: as §1
Homo sapiens [4] = species: Homo sapiens; test: Displacement of F-NEO from human mitochondrial rRNA-A site C1410U mutant after 10 to 20 mins by fluorescence assay relative to NEO; parameters: concentration or dose not given beside the values; summary of the method: as §1
Homo sapiens [5] = species: Homo sapiens; test: Displacement of F-NEO from human mitochondrial rRNA-A site A1490G mutant after 10 to 20 mins by fluorescence assay relative to NEO; summary of the method: as §1
Ribosomal RNA A-site [6] = test: Displacement of F-NEO from human cytosolic rRNA-A site after 10 to 20 mins by fluorescence assay; format: nucleic-acid assay
Summary of the method: (§2)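 A 100 nM F-NEO:A-site RNA complex in 10 mM HEPES, 50 mM NaCl, 0.04 mM EDTA, pH 7.0 was titrated with 2-fold dilutions of ligand from 20 to 0.009 μM, or from 60 or 40 μM for weaker ligands. Incubated 10-20 min at room temperature, fluorescence read at ex 485/em 525 nm. IC50 from dose-response curve fit.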

[7] = Displacement of F-NEO from human mitochondrial rRNA-A site C1410U mutant after 10 to 20 mins by fluorescence assay; summary of the method: as §2
Staphylococcus aureus [8] = test: Antibacterial activity against NEO-sensitive Staphylococcus aureus 25923 at 6.25 uM after 15 to 20 hrs by CLSI protocol based microdilution assay relative to control; format: functional
Summary of the method: (§3)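 Single-concentration screen at 6.25 μM against exponential-phase cultures, in duplicate, with NEO as reference. Enterococcus was grown in BHI broth, M. smegmatis in TS broth with 0.05% Tween 80, and all other strains in TS broth. The 1% DMSO water vehicle was added to broth (background) and culture (growth control). Incubation was 37 °C, humidified, 15-20 h. Result is percent growth inhibition.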

Staphylococcus aureus [9] = test: Antibacterial activity against NEO-sensitive Staphylococcus aureus harboring NorA mutant at 6.25 uM after 15 to 20 hrs by CLSI protocol based microdilution assay relative to control; format: functional
Summary of the method: (§4)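 Exponential-phase cultures were exposed to 6.25 μM compound in duplicate with neomycin as reference, at 37 °C in a humidified incubator for 15-20 h. Broth and culture controls received sterile water with 1% DMSO. Percent growth inhibition was calculated against the growth and background controls.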

[10] = tested on: Staphylococcus epidermidis; test: Antibacterial activity against NEO-sensitive Staphylococcus epidermidis 12384 at 6.25 uM after 15 to 20 hrs by CLSI protocol based microdilution assay relative to control; format: functional; summary of the method: as §3
Staphylococcus aureus [11] = test: Antibacterial activity against methicillin-resistant Staphylococcus aureus 33591 at 6.25 uM after 15 to 20 hrs by CLSI protocol based microdilution assay relative to control; format: functional; summary of the method: as §4
Staphylococcus aureus [12] = test: Antibacterial activity against methicillin-resistant Staphylococcus aureus A960649 at 6.25 uM after 15 to 20 hrs by CLSI protocol based microdilution assay relative to control; format: functional; summary of the method: as §4
Staphylococcus aureus [13] = test: Antibacterial activity against methicillin-resistant Staphylococcus aureus SU-5 at 6.25 uM after 15 to 20 hrs by CLSI protocol based microdilution assay relative to control; format: functional; summary of the method: as §4
Staphylococcus aureus [14] = test: Antibacterial activity against methicillin-resistant Staphylococcus aureus M0602 at 6.25 uM after 15 to 20 hrs by CLSI protocol based microdilution assay relative to control; format: functional; summary of the method: as §4
Streptococcus pyogenes = test: Antibacterial activity against NEO-resistant Streptococcus pyogenes C203 at 6.25 uM after 15 to 20 hrs by CLSI protocol based microdilution assay relative to control; format: functional; summary of the method: as §4
Enterococcus faecalis = test: Antibacterial activity against NEO-intermediate sensitive Enterococcus faecalis ATCC 29212 at 6.25 uM after 15 to 20 hrs by CLSI protocol based microdilution assay relative to control; format: functional; summary of the method: as §3
Enterococcus faecium = test: Antibacterial activity against NEO-intermediate sensitive Enterococcus faecium BM4105-RF at 6.25 uM after 15 to 20 hrs by CLSI protocol based microdilution assay relative to control; format: functional; summary of the method: as §3
[15] = tested on: Mycolicibacterium smegmatis; test: Antibacterial activity against NEO-sensitive Mycobacterium smegmatis at 6.25 uM after 15 to 20 hrs by CLSI protocol based microdilution assay relative to control; format: functional; summary of the method: as §3
Bacillus anthracis = test: Antibacterial activity against NEO-sensitive Bacillus anthracis BA852 at 6.25 uM after 15 to 20 hrs by CLSI protocol based microdilution assay relative to control; format: functional; summary of the method: as §4
Listeria monocytogenes = test: Antibacterial activity against NEO-sensitive Listeria monocytogenes ATCC 19115 at 6.25 uM after 15 to 20 hrs by CLSI protocol based microdilution assay relative to control; format: functional; summary of the method: as §3
Escherichia coli [16] = test: Antibacterial activity against NEO-sensitive Escherichia coli ATCC 25922 at 6.25 uM after 15 to 20 hrs by CLSI protocol based microdilution assay relative to control; format: functional; summary of the method: as §3
Escherichia coli [17] = test: Antibacterial activity against NEO-sensitive Escherichia coli harboring TolC mutant at 6.25 uM after 15 to 20 hrs by CLSI protocol based microdilution assay relative to control; format: functional; summary of the method: as §4
Pseudomonas aeruginosa = test: Antibacterial activity against NEO-resistant Pseudomonas aeruginosa 27853 at 6.25 uM after 15 to 20 hrs by CLSI protocol based microdilution assay relative to control; format: functional; summary of the method: as §4
Klebsiella oxytoca = test: Antibacterial activity against NEO-sensitive Klebsiella oxytoca HM-625 at 6.25 uM after 15 to 20 hrs by CLSI protocol based microdilution assay relative to control; format: functional; summary of the method: as §3
[18] = Antibacterial activity against NEO-sensitive Enterobacter cloacae 13047 at 6.25 uM after 15 to 20 hrs by CLSI protocol based microdilution assay relative to control; format: functional, Enterobacter cloacae subsp. cloacae, ATCC 13047; summary of the method: as §3
Klebsiella pneumoniae = test: Antibacterial activity against Klebsiella pneumoniae NR-151410 at 6.25 uM after 15 to 20 hrs by CLSI protocol based microdilution assay relative to control; format: functional; summary of the method: as §3
[19] = Inhibition of Eis (unknown origin)
[20] = Inhibition of AAC(3)-4 (unknown origin)
[21] = Inhibition of AAC(6')-1e (unknown origin)
[22] = Inhibition of AAC(2')-1c (unknown origin)
[23] = Inhibition of APH(3')-1a (unknown origin)
[24] = Inhibition of APH(2\")-1a (unknown origin)

Row | Structure (SMILES) | inhibition (Ribosomal RNA A-site [1]) | inhibition (Ribosomal RNA A-site [2]) | inhibition (Ribosomal RNA A-site [3]) | inhibition (Homo sapiens [4]) | inhibition (Homo sapiens [5]) | pIC50 (Ribosomal RNA A-site [6]) | pIC50 [7] | Activity (Staphylococcus aureus [8]) | Activity (Staphylococcus aureus [9]) | Activity [10] | Activity (Staphylococcus aureus [11]) | Activity (Staphylococcus aureus [12]) | Activity (Staphylococcus aureus [13]) | Activity (Staphylococcus aureus [14]) | Activity (Streptococcus pyogenes) | Activity (Enterococcus faecalis) | Activity (Enterococcus faecium) | Activity [15] | Activity (Bacillus anthracis) | Activity (Listeria monocytogenes) | also measured
1 | NC[C@@H]1O[C@H](O[C@H]2[C@@H](O)[C@H](O[C@@H]3[C@@H](O)[C@H](N)C[C@H](N)[C@H]3O[C@H]3O[C@H](CN)[C@@H](O)[C@H](O)[C@H]3N)O[C@@H]2CNC(=O)Cc2ccc3ccc4cccc5ccc2c3c45)[C@H](N)[C@@H](O)[C@@H]1O | 33% | 38% | 47% | 73% | 22% | 6.43 | 6.56 | 30% | inactive | 15% | 27% | 15% | inactive | inactive | inactive | 12% | 0% | 38% | inactive | inactive | Activity (Escherichia coli [16]): 7%; Activity (Escherichia coli [17]): inactive; Activity (Pseudomonas aeruginosa): 19%; Activity (Klebsiella oxytoca): 5%; Activity [18]: 0%; Activity (Klebsiella pneumoniae): 10%; inhibition [19]: Active; inhibition [20]: Active; inhibition [21]: Active; inhibition [22]: Active; inhibition [23]: Active; inhibition [24]: Active
2 | NC[C@@H]1O[C@H](O[C@H]2[C@@H](O)[C@H](O[C@@H]3[C@@H](O)[C@H](N)C[C@H](N)[C@H]3O[C@H]3O[C@H](CN)[C@@H](O)[C@H](O)[C@H]3N)O[C@@H]2CNC(=O)CCCc2ccc3ccc4cccc5ccc2c3c45)[C@H](N)[C@@H](O)[C@@H]1O | 99% | 99% | 89% | 103% | 88% | 6.70 | 6.83 | 12% | 43% | 80% | 23% | 35% | 22% | 19% | 23% | 0% | 0% | 38% | 23% | 22% | Activity (Escherichia coli [16]): 8%; Activity (Escherichia coli [17]): 54%; Activity (Pseudomonas aeruginosa): 11%; Activity (Klebsiella oxytoca): 5%; Activity [18]: 5%; Activity (Klebsiella pneumoniae): 12%; inhibition [19]: Active; inhibition [20]: Active; inhibition [21]: Active; inhibition [22]: Active; inhibition [23]: Active; inhibition [24]: Active
3 | NC[C@@H]1O[C@H](O[C@H]2[C@@H](O)[C@H](O[C@@H]3[C@@H](O)[C@H](N)C[C@H](N)[C@H]3O[C@H]3O[C@H](CN)[C@@H](O)[C@H](O)[C@H]3N)O[C@@H]2CSCCNC(=O)CCc2ccc3ccc4cccc5ccc2c3c45)[C@H](N)[C@@H](O)[C@@H]1O | 88% | 91% | 88% | 86% | 65% | 6.69 | 6.83 | 29% | inactive | 56% | 16% | 19% | inactive | inactive | 35% | 10% | 26% | 29% | inactive | inactive | Activity (Escherichia coli [16]): 0%; Activity (Escherichia coli [17]): inactive; Activity (Pseudomonas aeruginosa): 10%; Activity (Klebsiella oxytoca): 14%; Activity [18]: 0%; Activity (Klebsiella pneumoniae): 18%; inhibition [19]: Active; inhibition [20]: Active; inhibition [21]: Active; inhibition [22]: Active; inhibition [23]: Active; inhibition [24]: Active
4 | NC[C@@H]1O[C@H](O[C@H]2[C@@H](O)[C@H](O[C@@H]3[C@@H](O)[C@H](N)C[C@H](N)[C@H]3O[C@H]3O[C@H](CN)[C@@H](O)[C@H](O)[C@H]3N)O[C@@H]2CSCCNC(=O)Cc2ccc3ccc4cccc5ccc2c3c45)[C@H](N)[C@@H](O)[C@@H]1O | 101% | 114% | 102% | 103% | 102% | 7.01 | 7.15 | 48% | 60% | 81% | 0% | 7% | 39% | 32% | inactive | 20% | 15% | 43% | 100% | 52% | Activity (Escherichia coli [16]): 0%; Activity (Escherichia coli [17]): 100%; Activity (Pseudomonas aeruginosa): 0%; Activity (Klebsiella oxytoca): 16%; Activity [18]: 5%; Activity (Klebsiella pneumoniae): 23%; inhibition [19]: Active; inhibition [20]: Active; inhibition [21]: Active; inhibition [22]: Active; inhibition [23]: Active; inhibition [24]: Active
5 | NC[C@@H]1O[C@H](O[C@H]2[C@@H](O)[C@H](O[C@@H]3[C@@H](O)[C@H](N)C[C@H](N)[C@H]3O[C@H]3O[C@H](CN)[C@@H](O)[C@H](O)[C@H]3N)O[C@@H]2CSCCNC(=O)CCCc2ccc3ccc4cccc5ccc2c3c45)[C@H](N)[C@@H](O)[C@@H]1O | 78% | 66% | 74% | 92% | 58% | 6.76 | 6.90 | 36% | 53% | 82% | 20% | 30% | 34% | 32% | 20% | 18% | 0% | 41% | 100% | 49% | Activity (Escherichia coli [16]): 7%; Activity (Escherichia coli [17]): 100%; Activity (Pseudomonas aeruginosa): 7%; Activity (Klebsiella oxytoca): 13%; Activity [18]: 0%; Activity (Klebsiella pneumoniae): 20%; inhibition [19]: inactive; inhibition [20]: inactive; inhibition [21]: inactive; inhibition [22]: inactive; inhibition [23]: inactive; inhibition [24]: inactive
